Bioassay records deposited in PubChem by The Scripps Research Institute Molecular Screening Center.
GPR7 antagonist: antagonists of human GPR7 (neuropeptides B/W receptor 1) | P48145 | GPR7-expressing cells, fluorescence antagonist assay | inhibition, % at 4.4 µM | 290,000 tested, 1.1% active; in the data active = inhibition above about 16%, passing the limit was not always enough;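 note: cells stimulated with the agonist NPW; 0% = agonist with vehicle and 100% = vehicle without agonist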
Target sequence (P48145 whole entry, looked up): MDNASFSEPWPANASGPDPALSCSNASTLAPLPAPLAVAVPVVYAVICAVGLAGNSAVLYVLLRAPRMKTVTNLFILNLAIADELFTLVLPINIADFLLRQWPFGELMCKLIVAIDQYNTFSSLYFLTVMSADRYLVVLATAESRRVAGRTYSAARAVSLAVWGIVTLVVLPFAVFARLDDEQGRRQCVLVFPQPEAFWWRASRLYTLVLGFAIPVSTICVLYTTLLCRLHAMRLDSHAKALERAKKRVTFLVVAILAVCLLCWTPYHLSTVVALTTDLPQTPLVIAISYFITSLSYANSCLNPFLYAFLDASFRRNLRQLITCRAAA
OX1R antag-1: blocks the human orexin 1 receptor; OX1R-expressing cells, FRET antagonist read-out; AID 485270; O43613; inhibition, % at 6.6 µM; 330,000 tested, 1.8% active; in the data active = inhibition mostly above about 38%, no sharp cut-off; inactive = mostly below about 40%;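 note: 0% = agonist challenge alone and 100% = reference antagonist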
Target sequence (O43613 whole entry, looked up): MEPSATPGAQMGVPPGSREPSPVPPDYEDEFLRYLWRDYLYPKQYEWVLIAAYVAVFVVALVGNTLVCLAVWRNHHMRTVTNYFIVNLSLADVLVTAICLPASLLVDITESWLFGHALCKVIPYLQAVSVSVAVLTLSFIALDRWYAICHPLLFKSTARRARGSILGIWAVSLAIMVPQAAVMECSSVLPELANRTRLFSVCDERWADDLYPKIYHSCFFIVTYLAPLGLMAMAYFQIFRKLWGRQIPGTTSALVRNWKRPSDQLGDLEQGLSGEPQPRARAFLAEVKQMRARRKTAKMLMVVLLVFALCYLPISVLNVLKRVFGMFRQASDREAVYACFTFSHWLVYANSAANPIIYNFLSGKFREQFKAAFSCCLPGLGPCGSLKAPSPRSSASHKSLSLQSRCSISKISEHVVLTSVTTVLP
TAAR1 antag: antagonists of human TAAR1 | Q96RJ0 | CHO RD-HGA16 TAAR1, Fluo-8 calcium fluorescence, antagonist | 360,000 tested, 1.5% active | inhibition, % at 3 µM | AID 624466;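 active = inhibition above a per-plate cutoff, the mean inhibition of test compounds on that plate plus 3 SD, cut at about 49% in these data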;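 note: 0% = DMSO plus EC80 beta-PEA response and 100% = DMSO alone without agonist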
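Assay system: RD-HGA16 CHO cells with stable hTAAR1 and Gα16 / Reagent: EC80 β-phenethylamine stimulus / Doses: 3 µM, single point / Timing: dye loading 75 min at 37 °C, then 30 min room temperature / Measured by: Fluo-8 intracellular calcium dye fluorescence, real-time kinetic reads / Controls: vehicle wells and EC80 agonist wells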
CHO parental Ca: counter-screen: ATP calcium response change in parental CHO cells; inhibition, % at 5.6 µM; AID 463079; 330,000 tested, 0.63% active; parental CHO-K1, ATP-induced calcium, Fluo-8 fluorescence;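 active = inhibition above that plate's mean sample inhibition plus 3 SD, cut at about 26% in these data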;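 note: 0% = ATP-challenged DMSO wells and 100% = DMSO wells without ATP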
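Test system: untransfected parental CHO cell line; also added: ATP stimulus; dosing: 5.6 µM, single dose; signal: calcium-sensitive Fluo-8 fluorescence; measure: percent inhibition of ATP-evoked calcium rise, normalized to controls; benchmarks: low control ATP plus DMSO, high control DMSO only; replication: one well per compound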
TAAR1 agonist: human TAAR1 agonism | Q96RJ0 | CHO RD-HGA16 TAAR1, Fluo-8 calcium fluorescence; vehicle wells 0%, saturating PEA agonist 100% | activation, % at 3 µM | 360,000 tested, 0.99% active;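 active = activation above the mean activation of all test compounds in the run plus 3 SD, cut at about 38% in these data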
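Repeats: no replicates (n 1) | Material: CHO-derived RD-HGA16 cells with stable Gα16 and human TAAR1 | Technique: Kinetic Fluo-8 calcium fluorescence | Schedule: 17-24 h seeding, 75 min 37 °C dye, 30 min RT | Evaluation: % activation from peak over basal fluorescence ratio, DMSO-to-PEA scaled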
OX1R antag-2: antagonists of human orexin 1 receptor; O43613; CHO/OX1R cells, Fluo-8 calcium fluorescence, orexin A; inhibition, % at 5 µM; 330,000 tested, 0.43% active; AID 434989;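 active = inhibition above its plate's threshold, mean inhibition of all tested compounds on the plate plus 3 SD, cut at about 37% in these data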;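 note: 0% = orexin A challenge wells and 100% = SB-334867-A antagonist wells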
GPR7 antag cf: confirmation of human GPR7 antagonists; shares compounds with GPR7 antagonist; GPR7-expressing cells, calcium fluorescence antagonist mode; inhibition, % at 4.4 µM; 2,400 tested, 52% active; AID 1952; in the data active = inhibition above about 24%;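 note: stimulated with the GPR7 agonist NPW; 0% = agonist plus vehicle and 100% = vehicle alone without agonist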
MCHR1 antagonist: antagonizes human MCHR1, a GPR7 antagonist counter-screen | inhibition, % at 4.4 µM | 2,400 tested, 62% active | MCHR1-expressing cells, fluorescence antagonist assay | AID 2148 | shares compounds with GPR7 antagonist;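 note: 0% = vehicle with agonist and 100% = vehicle without agonist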
TAAR1 nonsel count: nonselective antagonist in TAAR1 antagonist counter-screen. shares compounds with TAAR1 antag. counterscreen cell line, calcium fluorescence, antagonist mode. inhibition, % at 3 µM. 2,400 tested, 77% active. AID 651780;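 note: CHO-Ga16 host cells stimulated with ATP at an EC80 level; 0% = agonist EC80 plus vehicle and 100% = vehicle without agonist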
TAAR1 antag conf: human TAAR1 antagonism, confirmed; TAAR1-expressing cells, fluorescence antagonist read-out; 2,400 tested, 40% active; shares compounds with TAAR1 antag; inhibition, % at 3 µM; in the data active = inhibition above about 49%;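 note: CHO-Ga16 host cells challenged with agonist PEA near its EC80; 0% = agonist at EC80 plus vehicle and 100% = vehicle with no agonist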
Ga16 ag counter-1: counter-screen for TAAR1 antagonists: nonselective Ga16 agonists; shares compounds with TAAR1 antag; Ga16-expressing cells, calcium fluorescence, agonist counterscreen; activation, % at 3 µM; 2,400 tested, 18% active; in the data active = activation above about 12%;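 note: 0% = vehicle wells and 100% = saturating stimulus response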
TAAR1 ag count: TAAR1 agonism, antagonist counter-screen; shares compounds with TAAR1 antag; hTAAR1 cell line, fluorescence activation, agonist mode; activation, % at 3 µM; 2,400 tested, 2% active; AID 651955; in the data active = activation above about 37%;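 note: CHO cells stably expressing TAAR1 with calcium dye readout; 0% = DMSO vehicle and 100% = full agonist response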
TAAR1 ag conf: human TAAR1 agonism, confirmed | CHO RD-HGA16 TAAR1, Fluo-8 calcium fluorescence; scaled: DMSO 0%, maximal phenethylamine 100% | 2,400 tested, 82% active | activation, % at 3 µM | AID 651783 | shares compounds with TAAR1 agonist;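 active = activation above a cutoff set at the run's mean compound activation plus 3 SD, cut at about 39% in these data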
Ga16 ag counter-2: nonselective agonism, TAAR1 counter-screen; shares compounds with TAAR1 agonist; CHO-Ga16 parental, Fluo-8 calcium fluorescence; normalized to maximal ATP response, DMSO zero; activation, % at 3 µM; 2,400 tested, 50% active;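 active = activation above the run cutoff, the mean activation over all tested wells plus 3 SD, cut at about 12% in these data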;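 note: 0% = DMSO wells and 100% = maximal ATP response on the peak over basal ratio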
TAAR1 desens: human TAAR1 agonist that also desensitizes the receptor; shares compounds with TAAR1 agonist; CHO RD-HGA16 hTAAR1, Fluo-8 calcium, beta-PEA response inhibition; inhibition, % at 3 µM; 2,400 tested, 46% active; AID 651951;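 active = inhibition above the run cutoff, the mean inhibition of all test compounds plus 3 SD, cut at about 49% in these data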;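 note: beta-PEA stimulus applied at its EC80; loss of beta-PEA calcium signal after compound pretreatment read as receptor desensitization; 0% = DMSO with beta-PEA at EC80 and 100% = DMSO alone without agonist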
Ga16 antag count: nonselective Ga16 antagonist in TAAR1 agonist counter-screen; shares compounds with TAAR1 agonist; CHO-Ga16 ATP-induced calcium, Fluo-8 fluorescence; inhibition, % at 3 µM; 2,400 tested, 39% active; AID 651952;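 active = inhibition above the plate's mean compound inhibition plus 3 SD, computed per plate, cut at about 22% in these data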;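 note: 0% = EC80 ATP with DMSO and 100% = DMSO wells without ATP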
Numbers without * were called inactive; . = no result shown; ! = repeats disagree. Compounds with a hit are over-represented: about 4.6% of the library has one in this group of screens. Cut-off read from the data, not from the text of the source, unless noted: active = inhibition above about 22%; inactive = the rest.

SMILES	GPR7 antagonist	OX1R antag-1	TAAR1 antag	CHO parental Ca	TAAR1 agonist	OX1R antag-2	GPR7 antag cf	MCHR1 antagonist	TAAR1 ag conf	Ga16 ag counter-2	TAAR1 desens	Ga16 antag count	others
Cc1c(C(=O)N2CCN(c3ccc(F)cc3)CC2)sc2ncnc(N3CCN(c4ccccn4)CC3)c12	22.6*	26.4	70.0*	-2.1	9.6	-8.2	15.8	69.5*	.	.	.	.	TAAR1 nonsel count=29.3*;TAAR1 antag conf=47.2;Ga16 ag counter-1=9.3;TAAR1 ag count=7.7
Cc1ccc(NS(=O)(=O)c2ccc(C(=O)OCC(=O)Nc3cc(C)on3)cc2)cc1	26.0*	.	7.5	.	72.1*	.	38.4*	52.1*	72.0*	34.9*	50.3*	37.3*
CC1CC(C)(C)CC2(C1)NC(=O)N(CC(=O)Nc1ccc3[nH]c(=O)[nH]c3c1)C2=O (stereo not drawn)	.	2.5	-16.4	-3.8	1.4	2.8	.	.	.	.	.	.
O=C(Nc1nc(-c2ccc(S(=O)(=O)N3CCOCC3)cc2)cs1)c1ccccc1	33.5*	15.8	59.5*!	-2.6	13.2	-0.3	61.0*	76.2*	.	.	.	.	TAAR1 nonsel count=28.1*;TAAR1 antag conf=50.1*;Ga16 ag counter-1=10.7;TAAR1 ag count=6.5
CCOC(=O)c1ccc(NC(=O)c2cccc(S(=O)(=O)N3CCOCC3)c2)cc1	23.8*	45.9	62.2*	33.0*	22.9	27.5	21.3	74.8*	.	.	.	.	TAAR1 nonsel count=33.7*;TAAR1 antag conf=47.9;Ga16 ag counter-1=13.8*;TAAR1 ag count=11.9
CCCC(=O)NC(=S)Nc1ccc(S(=O)(=O)Nc2ccc(OCC)cc2)cc1	29.3*	3.4	33.5	4.6	73.6*	13.0	53.4*	66.9*	85.0*	35.4*	66.5*	38.8*
COc1cc(-c2noc(C)c2/C=C/c2cccc([N+](=O)[O-])c2)cc(OC)c1OC	35.4*	16.8	73.8*	-7.3	10.6	0.5	45.6*	65.5*	.	.	.	.	TAAR1 nonsel count=28.4*;TAAR1 antag conf=42.4;Ga16 ag counter-1=2.0;TAAR1 ag count=0.0
COc1ccccc1N(CC(=O)N1CCN(c2ccccc2)CC1)S(=O)(=O)c1ccc(C)cc1	-5.4	42.3	8.7	-2.4	6.7	-19.4	.	.	.	.	.	.
CC(CCC(=O)NN)C1CCC2C3CCC4CC(O)CCC4(C)C3CCC12C (stereo not drawn)	.	.	-18.7	.	5.4	.	.	.	.	.	.	.
Cc1ccc(C)c(OCC(=O)OCc2csc(CC(=O)Nc3ccccc3C)n2)c1	.	.	0.3	.	-1.0	.	.	.	.	.	.	.
CC(C)(C)C(=O)Nc1ccc(Sc2ccc([N+](=O)[O-])cc2)cc1	24.7*	25.7	91.4*	10.2	5.7	24.3	23.1	69.5*	.	.	.	.	TAAR1 nonsel count=48.7*;TAAR1 antag conf=60.4*;Ga16 ag counter-1=8.2;TAAR1 ag count=1.7
COc1ccccc1N1CN(CCc2ccccc2)CNC1=S	30.0*	16.9	57.0*	-19.5	82.9*	-4.5	5.2	-2.0	101.2*	5.1	83.8*	0.9
O=C(c1ccc(Cl)c(S(=O)(=O)N2CCCCCC2)c1)N1CCCCC1	.	16.0	15.1	9.2	28.3	-5.2	.	16.2	.	.	.	.
FC(F)(F)c1ccccc1-c1nc(-c2ccncc2)no1	-18.1	-1.2	7.5	-17.6	8.4	-15.9	.	.	.	.	.	.
CN1C(=O)/C(=C\c2ccc(N(C)C)cc2)OC1=S	43.6*	.	62.3*	.	100.2*	.	43.7*	51.9*	87.1*	115.8*	58.1*	67.9*
CN1/C(=C\C(=O)COC(=O)Cn2nnc(-c3ccccc3)n2)C(C)(C)c2ccccc21	25.9*	31.2	51.6*	54.1*	9.2	36.6	17.8	38.2*	.	.	.	.	TAAR1 nonsel count=44.0*;TAAR1 antag conf=39.4;Ga16 ag counter-1=7.0;TAAR1 ag count=-0.1
CN1CCN(c2ccc(S(=O)(=O)N3CCCCC3)cc2NC(=O)Cc2ccc(Cl)cc2)CC1	25.1*	8.2	24.1	4.7	57.0*	-5.5	50.0*	53.5*	35.6	27.9*	22.7	21.9*
CCC(=O)Nc1nc(-c2ccc3c(c2)CC(C)N3S(C)(=O)=O)cs1 (stereo not drawn)	-4.8	54.6	42.6	-19.4	9.9	-25.0	.	.	.	.	.	.
CS(=O)(=O)N1CCN(c2ccccc2[N+](=O)[O-])CC1	0.3	20.3	-1.1	4.5	4.4	-5.2	.	.	.	.	.	.
O=C(O)c1cn(-c2ccc(F)cc2)c(=O)c2ccccc12	-7.9	15.9	20.4	-1.3	3.5	-0.5	.	.	.	.	.	.
O=C1OC(c2cccc3c(F)cccc23)c2ccccc21 (stereo not drawn)	.	.	-30.4	.	-0.4	.	.	.	.	.	.	.
Cc1ccc(-c2noc(C3CCCN(C(=O)c4ccccc4Br)C3)n2)o1 (stereo not drawn)	-3.1	17.4	-12.8	-13.3	-3.2	-18.8	.	.	.	.	.	.
Cc1ccc(O)c(NC(=S)NC(=O)Cc2ccc(Cl)cc2)c1	99.0*	-13.2	105.6*	99.3*	155.3*	107.2*	99.5*	106.5*	140.1*	117.2*	106.2*	101.7*
c1ccc(CNc2ncnc3c2cnn3Cc2ccccc2)cc1	27.7*	18.8	6.5	3.1	101.6*	-7.7	53.5*	50.7*	82.2*	46.5*	48.4	25.3*
CCCCCNCC(=O)Nc1cccc(C(=O)Nc2cccc(C(F)(F)F)c2)c1	25.0*	2.2	49.7*	-1.5	72.3*	-12.1	50.2*	81.2*	75.8*	46.5*	56.3*	45.9*
COc1ccc(Nc2cc(C)c3c(O)cccc3n2)cc1	2.5	32.2	.	-10.5	.	-9.5	.	.	.	6.1	.	13.2
